Reference: ChEMBL document CHEMBL3297688, “New orally active dual enkephalinase inhibitors (DENKIs) for central and peripheral pain treatment” (J Med Chem, 2014)
The source made the active and inactive calls.

How the values were obtained:
Mus musculus [1] = test: Antinociceptive activity in OF1 mouse acute central pain model at 20 mg/kg, iv after 10 mins by hot plate test relative to vehicle-treated control; type: functional
Procedure, shortened: (§1)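 Male OF1 mice, iv dosing in water/mannitol (50 mg/mL) vehicle. Hot plate at 52 ± 1 °C read 10 min post-injection. Jump latency with a 240 s cutoff, expressed as % MPE. n = 10 per group. ANOVA with Newman–Keuls or Bonferroni tests versus vehicle.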

Mus musculus [2] = test: Activity in OF1 mouse acute central pain model at 150 mg/kg, po administered as single dose by hot plate test; type: functional, organism-based; parameters: dose 150 mg/kg
Procedure, shortened: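 Hot plate at 52 ± 1 °C, male OF1 mice. Single oral dose of 150 mg/kg. Jump latency recorded with a 240 s cutoff and converted to % MPE against control latency.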

Mus musculus [3] = test: Activity in OF1 mouse acute central pain model at 10 mg/kg, iv administered as single dose by hot plate test; type: functional, organism-based; parameters: dose 10 mg/kg
Mus musculus [4] = test: Antinociceptive activity in OF1 mouse persistent pain model assessed as reduction of formalin-induced paw licking at 50 mg/kg, po administered with EtOH/methyl cellulose in water 30 mins prior to formalin challenge measured after 1 to 5 mins relative to vehicle-treated control; type: functional; parameters: scale not given: the % may be the effect or the level left
Procedure, shortened: (§2)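 Male OF1 mice gavaged with 50 mg/kg in ethanol/methylcellulose 0.5% in water (1.5/98.5), 30 or 90 min before a plantar sc injection of 5% formalin (20 μL in saline). Licking time recorded over 0–5 min (early phase). n = 5–7 per group. ANOVA + Bonferroni versus vehicle.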

Mus musculus [5] = test: Antinociceptive activity in OF1 mouse acute central pain model at 10 mg/kg, iv administered with EtOH/Tween80/water after 10 mins by hot plate test relative to vehicle-treated control; type: functional
Procedure, shortened: (§3)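 Male OF1 mice dosed iv in ethanol/Tween80/water (1/1/8). Jump latency on a 52 ± 1 °C hot plate (240 s cutoff) read 10 min after injection, expressed as mean % MPE ± SEM. n = 18–21 per group for dose–response, n = 8 for 10 mg/kg comparisons. ED50 taken from dose–response. ANOVA + Bonferroni.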

Mus musculus [6] = test: Antinociceptive activity in OF1 mouse persistent pain model assessed as reduction of formalin-induced paw licking at 50 mg/kg, po administered with EtOH/methyl cellulose in water 90 mins prior to formalin challenge measured after 1 to 5 mins relative to vehicle-treated control; type: functional; parameters: scale not given: the % may be the effect or the level left; procedure, shortened: as §2
Mus musculus [7] = test: Antinociceptive activity in OF1 mouse acute central pain model at 150 mg/kg, po administered with EtOH/PEG400/water after 20 mins by hot plate test relative to vehicle-treated control; type: functional
Procedure, shortened: (§4)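 Oral gavage in male OF1 mice, vehicle EtOH/PEG400/H2O (10/40/50); 150 mg/kg for single-dose lines. Hot plate (52 ± 1 °C) jump latency read at 20, 40 and 60 min, 240 s cutoff, % MPE. […] ANOVA + Newman–Keuls or Bonferroni.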

Mus musculus [8] = test: Antinociceptive activity in OF1 mouse acute central pain model at 150 mg/kg, po administered with EtOH/PEG400/water after 40 mins by hot plate test relative to vehicle-treated control; type: functional; procedure, shortened: as §4
Mus musculus [9] = test: Antinociceptive activity in OF1 mouse acute central pain model at 150 mg/kg, po administered with EtOH/PEG400/water after 60 mins by hot plate test relative to vehicle-treated control; type: functional; procedure, shortened: as §4
Mus musculus [10] = test: Antinociceptive activity in po dosed CD1 mouse after 45 mins by hot plate test; type: functional; details: 0.75 h
Mus musculus [11] = test: Antinociceptive activity in iv dosed CD1 mouse administered with EtOH/cremophor/water after 10 mins by hot plate test; type: functional
Rattus norvegicus [12] = test: Antinociceptive activity in iv dosed Sprague-Dawley rat acute centrospinal nociception model administered with EtOH/Tween80/water after 10 to 20 mins by tail flick test relative to vehicle-treated control; type: functional, organism-based; details: TDE = time-dependent effect
Mus musculus [13] = test: Antinociceptive activity in OF1 mouse acute central pain model assessed as time duration of action at 150 mg/kg, po administered with EtOH/PEG400/water after 20 to 60 mins by hot plate test relative to vehicle-treated control; type: functional; procedure, shortened: as §4
Mus musculus [14] = test: Antihyperalgesic activity in OF1 mouse neuropathic pain model assessed as increase in partial sciatic nerve ligation-induced reduction in thermal threshold at 25 mg/kg, po by plantar test relative to vehicle-treated control; type: functional, organism-based; parameters: dose 25 mg/kg
Procedure, shortened: (§5)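 Partial ligation of 33–50% of the sciatic nerve in male OF1 mice; sham mice operated without ligation. Tested days 10–20 post-surgery, before and 20 min after 25 mg/kg po. Mechanical threshold by von Frey filaments; thermal latency by plantar test (8–10 s baseline, 20 s cutoff, mean of three trials at 5 min intervals). Ipsilateral and contralateral paws tested. n = 6–9 per group.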

Mus musculus [15] = test: Antinociceptive activity in po dosed OF1 mouse acute central pain model administered with EtOH/PEG400/water after 20 mins by hot plate test relative to vehicle-treated control; type: functional; procedure, shortened: as §4
Mus musculus [16] = test: Antinociceptive activity in OF1 mouse acute central pain model at 10 mg/kg, iv after 10 mins by hot plate test relative to vehicle-treated control; type: functional
Mus musculus [17] = test: Antiallodynic activity in OF1 mouse neuropathic pain model assessed as increase in partial sciatic nerve ligation-induced reduction of threshold for paw withdrawal at 25 mg/kg, po after 20 mins by von frey test relative to vehicle-treated control; type: functional; parameters: scale not given: the % may be the effect or the level left; procedure, shortened: as §5
Rattus norvegicus [18] = test: Antinociceptive activity in Sprague-Dawley rat acute centrospinal nociception model at 20 mg/kg, iv administered with EtOH/Tween80/water after 10 mins by tail flick test relative to vehicle-treated control
Mus musculus [19] = test: Antinociceptive activity in OF1 mouse acute central pain model assessed as jump latency at 10 mg/kg, iv after 10 mins by hot plate test relative to vehicle-treated control in presence of naloxone; type: functional, organism-based; parameters: dose 10 mg/kg
Procedure, shortened: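 Naloxone 0.5 mg/kg given sc before the test compound (10 mg/kg iv) in male OF1 mice. Hot plate (52 ± 1 °C) jump latency measured, 240 s cutoff. n = 7–10 per group. ANOVA followed by Bonferroni versus vehicle and versus drug alone.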

Rattus norvegicus [20] = test: Antinociceptive activity in Sprague-Dawley rat acute centrospinal nociception model at 100 mg/kg, po after 20 mins by tail flick test relative to vehicle-treated control; type: functional
Mus musculus [21] = test: Antinociceptive activity in iv dosed OF1 mouse acute central pain model assessed as jump latency administered with EtOH/Tween80/water after 10 mins by hot plate test relative to vehicle-treated control; type: functional; procedure, shortened: as §3
Mus musculus [22] = test: Antinociceptive activity in OF1 mouse acute central pain model assessed as time duration of action at 40 mg/kg, iv administered with water/mannitol after 10 mins by hot plate test relative to vehicle-treated control; type: functional
Rattus norvegicus [23] = test: Prodrug activation in rat plasma at 200 mg, po after 30 mins by LC/MS/MS analysis; details: 0.5 h
Mus musculus [24] = test: Antinociceptive activity in iv dosed OF1 mouse acute central pain model assessed as jump latency administered with water/mannitol after 10 mins by hot plate test relative to vehicle-treated control; type: functional; procedure, shortened: as §1
Mus musculus [25] = test: Antinociceptive activity in OF1 mouse acute central pain model at 40 mg/kg, iv after 10 mins by hot plate test relative to vehicle-treated control; type: functional; procedure, shortened: as §1
Mus musculus [26] = test: Antinociceptive activity in OF1 mouse acute central pain model at 60 mg/kg, iv after 10 mins by hot plate test relative to vehicle-treated control; type: functional; procedure, shortened: as §1

## CSCC[C@H](N)CSSCC(Cc1ccsc1)C(=O)N[C@@H](C)C(=O)OC(CO)CO (stereo partly drawn)
Mus musculus [1]
  Activity: 22%

## CSCC[C@H](N)CSSC[C@@H](Cc1ccccc1)C(=O)N[C@H](C(=O)O)[C@@H](C)O
Mus musculus [2]
  Activity: inactive
Mus musculus [3]
  Activity: inactive

## CCOC(=O)OC(C)OC(=O)CNC(=O)[C@@H](CSSC[C@@H](N)CC[S+](C)[O-])Cc1ccccc1.O=CO (stereo partly drawn)
Mus musculus [4]
  Activity: 54%
Mus musculus [5]
  Activity: 30%
Mus musculus [6]
  Activity: 41%

## CCOC(=O)OC(OC(=O)CNC(=O)[C@@H](CSSC[C@@H](N)CCSC)Cc1ccccc1)C1CCCCC1 (stereo partly drawn)
Mus musculus [7]
  Activity: 17%
Mus musculus [8]
  Activity: 3%
Mus musculus [9]
  Activity: 8%

## CSCC[C@H](N)CSSC[C@@H](Cc1ccccc1)C(=O)N[C@@H](C)C(=O)OCc1ccccc1
Mus musculus [10]
  ED50: 410 mg/kg
Mus musculus [11]
  ED50: 3 mg/kg

## CSCC[C@H](N)CSSCC(Cc1ccsc1)C(=O)N[C@@H](C)C(=O)OC[C@H](COC(C)=O)OC(C)=O (stereo partly drawn)
Mus musculus [1]
  Activity: 29%

## CCOC(=O)OC(C)OC(=O)CNC(=O)[C@@H](CSSC[C@@H](N)CCSC)Cc1ccccc1.O=CO (stereo partly drawn)
Rattus norvegicus [12]
  Activity: tde
Mus musculus [13]
  Time: <1 h
Mus musculus [4]
  Activity: 41%
Mus musculus [14]
  Activity: Active
Mus musculus [1]
  Activity: 58%
Mus musculus [15]
  ED50: 133 mg/kg
Mus musculus [16]
  Activity: 35%
Mus musculus [17]
  Activity: 51%
Rattus norvegicus [18]
  Emax at 20 mg/kg: 40%
Mus musculus [5]
  Activity: 78%
Mus musculus [7]
  Activity: 58%
Mus musculus [6]
  Activity: 41%
Mus musculus [19]
  Activity: inactive
Rattus norvegicus [20]
  Activity: 10%
Mus musculus [8]
  Activity: 28%
Mus musculus [21]
  Activity: Dose-dependent effect
  ED50: 4.5 mg/kg
Mus musculus [9]
  Activity: 7%
Mus musculus [22]
  Time: <40 min
Rattus norvegicus [23]
  Drug metabolism: 98%
Mus musculus [24]
  Activity: Dose-dependent effect
  ED50: 16 mg/kg
Mus musculus [25]
  Activity: 97%

## CCC(=O)OC(OC(=O)CNC(=O)[C@@H](CSSC[C@@H](N)CCSC)Cc1ccccc1)C1CCCCC1 (stereo partly drawn)
Mus musculus [7]
  Activity: 8%
Mus musculus [8]
  Activity: 10%
Mus musculus [9]
  Activity: 12%

## CCC(=O)OC(OC(=O)CNC(=O)[C@@H](CSSC[C@@H](N)CCSC)Cc1ccccc1)C(C)C (stereo partly drawn)
Mus musculus [7]
  Activity: 32%
Mus musculus [8]
  Activity: 24%
Mus musculus [9]
  Activity: 8%

## CCOC(=O)COC(=O)[C@H](C)NC(=O)C(CSSC[C@@H](N)CCSC)Cc1ccsc1 (stereo partly drawn)
Mus musculus [1]
  Activity: 32%

## CSCC[C@H](N)CSSCC(Cc1ccsc1)C(=O)N[C@@H](C)C(=O)OC[C@H]1O[C@@H](O)[C@H](O)[C@@H](O)[C@@H]1O (stereo partly drawn)
Mus musculus [1]
  Activity: 10%

## CSCC[C@H](N)CSSCC(Cc1ccsc1)C(=O)N[C@@H](C)C(=O)O (stereo partly drawn)
Mus musculus [2]
  Activity: inactive
Mus musculus [3]
  Activity: inactive

## CCOC(=O)OC(C)OC(=O)[C@H](C)NC(=O)C(CSSC[C@@H](N)CCSC)Cc1ccsc1 (stereo partly drawn)
Mus musculus [1]
  Activity: 44%

## CCOC(=O)OC(OC(=O)CNC(=O)[C@@H](CSSC[C@@H](N)CCSC)Cc1ccccc1)C(C)C (stereo partly drawn)
Mus musculus [7]
  Activity: 46%
Mus musculus [8]
  Activity: 18%
Mus musculus [9]
  Activity: 0%

## CSCC[C@H](N)CSSCC(Cc1ccsc1)C(=O)N[C@@H](C)C(=O)OC(COC(C)=O)COC(C)=O (stereo partly drawn)
Mus musculus [1]
  Activity: 40%

## CCOC(=O)OC(C)OC(=O)[C@@H](NC(=O)[C@@H](CSSC[C@@H](N)CCSC)Cc1ccccc1)C(C)O (stereo partly drawn)
Mus musculus [1]
  Activity: 29%
Mus musculus [26]
  Activity: 84%
Mus musculus [25]
  Activity: 61%

## CSCC[C@H](N)CSSC[C@@H](Cc1ccccc1)C(=O)NCC(=O)O
Mus musculus [2]
  Activity: inactive
Mus musculus [3]
  Activity: inactive

## C[S+]([O-])CC[C@H](N)CSSC[C@@H](Cc1ccccc1)C(=O)NCC(=O)O (stereo partly drawn)
Mus musculus [2]
  Activity: inactive
Mus musculus [3]
  Activity: inactive

## CSCC[C@H](N)CSSCC(Cc1ccsc1)C(=O)N[C@@H](C)C(=O)OCCS(C)(=O)=O (stereo partly drawn)
Mus musculus [1]
  Activity: 22%
